Hits are enriched below; roughly 2.3% of the tested compounds scored in any of these assays.
pPAFAH FP inh – inhibitors of human plasma PAF acetylhydrolase (pPAFAH); recombinant pPAFAH, FP-rhodamine probe fluorescence polarization; inhibition, % at 3.39 µM; 330,000 tested, 1.5% active;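 active = inhibition above the mean inhibition across the screen plus 3 SD, cut at about 25% in these data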;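 also: inhibitors block binding of the rhodamine activity-based probe so polarization drops; 0% = enzyme with DMSO and 100% = wells lacking pPAFAH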
SIAE primary – human SIAE inhibition, primary screen | Q9HAT2 | inhibition, % at 9.66 µM | SIAE FP-Rh probe binding, fluorescence polarization | 370,000 tested, 0.69% active | AID 1053197;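 active = inhibition above a cutoff: mean of compounds within the control limits plus 3 SD of those, cut at about 17% in these data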;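 also: 0% = plate median of compound wells and 100% = probe without SIAE protein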
HTRA1 inhibitor – HTRA1 (human) protease inhibition; 340,000 tested, 0.5% active; Q92743; inhibition, % at 5.96 µM; recombinant HTRA1, FP-rhodamine activity-based probe, fluorescence polarization; in the data active = inhibition above about 36%;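 also: 0% = enzyme with DMSO and 100% = wells lacking enzyme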
Target sequence (Q92743 whole entry, looked up): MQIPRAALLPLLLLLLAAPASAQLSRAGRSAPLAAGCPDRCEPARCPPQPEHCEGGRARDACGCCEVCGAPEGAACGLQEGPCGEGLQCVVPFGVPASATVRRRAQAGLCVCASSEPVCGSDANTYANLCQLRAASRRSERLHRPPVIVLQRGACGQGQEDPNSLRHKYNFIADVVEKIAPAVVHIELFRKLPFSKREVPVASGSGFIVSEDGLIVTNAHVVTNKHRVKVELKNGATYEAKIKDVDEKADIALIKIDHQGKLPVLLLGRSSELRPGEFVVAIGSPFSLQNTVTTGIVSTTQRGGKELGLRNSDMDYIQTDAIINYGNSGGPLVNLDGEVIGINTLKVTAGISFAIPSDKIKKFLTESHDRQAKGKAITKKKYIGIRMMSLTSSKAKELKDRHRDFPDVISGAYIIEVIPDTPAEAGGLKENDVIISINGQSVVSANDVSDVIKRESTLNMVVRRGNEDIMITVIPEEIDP
mABHD4 FP – inhibitors of mouse ABHD4 | Q8VD66 | purified mABHD4, FP-Rh probe fluorescence polarization | inhibition, % at 8.92 µM | 370,000 tested, 0.54% active | AID 720543;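 active = inhibition exceeding the mean over every tested compound plus 3 SD, cut at about 30% in these data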;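 also: 0% = plate median of compound wells and 100% = S159A mutant with DMSO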
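assay system = mABHD4 protein | compound dosing = single nominal dose of 8.92 µM, 0.89% DMSO final | read-out basis = percent inhibition of probe binding, normalized to plate controls | schedule = Enzyme–compound pre-incubation 45 min, then probe 60 min, both 25 °C | detection = fluorescence polarization, excitation 525 nm, emission 598 nm, BODIPY TMR filters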
TCR CD3 inh – blocks the human TCR-CD3 interaction | inhibition, % at 9.4 µM | 360,000 tested, 0.37% active | TAMRA-labeled TCR probe fluorescence, biochemical; in the data active = inhibition above about 19%;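 also: recombinant mutant TCR 2C K166C tagged with TAMRA read by polarization; 0% = receptor in buffer alone and 100% = receptor with positive control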
Starred values were filed as active, the others as inactive; . = not tested or not shown.

SMILES	pPAFAH FP inh	SIAE primary	HTRA1 inhibitor	mABHD4 FP	TCR CD3 inh
O=C(CCCc1c[nH]c2ccccc12)N1CCN(c2ccc(N3CCOCC3)nn2)CC1	1.8	18.8*	8.9	5.0	5.8
Cc1cccc(NC(=S)NNC(=O)c2csc3c2CCCC3)c1	26.4*	0.4	-0.5	2.7	9.4
COCC(=O)Nc1ccc2c(c1)[C@H]1C[C@@H](CC(=O)NCC3CC3)O[C@H](CO)[C@H]1O2	.	7.3	.	-4.5	7.0
O=C(c1ccc(CS(=O)(=O)Cc2ccc(Cl)cc2)o1)N1CCCC1	25.9*	-3.6	0.6	5.0	-2.5
CCC[C@@H](CN1CCC[C@H]1CN1C(N)=NC[C@@H]1Cc1ccccc1)N1C[C@@H](Cc2ccccc2)N(CCc2ccc(Cl)c(Cl)c2)C1=N	0.9	11.3	-5.3	33.6*	-3.3
O=C(c1ccc(N2CCOCC2)nc1)N1CCOCC1	3.3	2.3	1.9	-9.5	0.3
Cc1oc(C)c2c(=O)ccc3c(c12)OC(N)=C(C#N)C3c1ccccc1Cl (stereo not drawn)	25.1*	-6.2	10.3	18.9	-2.0
CCOC(=O)c1c(N)sc2c1CCC(CC)C2 (stereo not drawn)	25.5*	1.3	1.8	3.9	-6.8
COc1cccc(C(=O)Nc2cccc(C(=O)NC3=NN(c4c(Cl)cc(Cl)cc4Cl)C(=O)C3)c2)c1	29.9*	3.0	-9.1	-23.8	1.2
O=C(NC1CCCCN(Cc2ccc(Cl)cc2)C1=O)c1cc(-c2ccccc2)no1 (stereo not drawn)	.	-2.0	.	-7.2	.
OCC[C@H]1C[C@H](O)[C@@H](O)[C@@]2(OCc3ccccc32)O1	5.2	7.2	1.5	15.6	0.3
Cn1c(=O)n(CCCOc2ccc(Br)cc2)c2ccccc21	32.4*	7.6	-18.2	-14.1	2.7
CCC1CCC(C(=O)NNC(=O)c2cc(-c3ccco3)[nH]n2)CC1 (stereo not drawn)	30.7*	-1.8	0.2	7.7	1.2
Cc1[nH]c2ccccc2c1C(=O)C(=O)NC1CC1	28.0*	2.6	8.8	3.7	0.1
COc1ccc(Cn2ccc3ccc(-c4ccc5ccn(C(=O)c6ccc(C)cc6)c5c4)cc32)cc1	.	-15.1	.	-5.8	.
Cc1ccc2nc(NNC(=O)c3ccc4c(c3)OCCO4)sc2c1	-4.8	6.2	10.8	13.9	-7.5
Cc1ccccc1NC(=O)NNC(=O)c1ccc2ccccc2c1	.	4.1	-7.3	3.2	-1.6
O=C(NC(Cc1ccccc1)C(=O)O)C1CCN(S(=O)(=O)c2cccc(C(F)(F)F)c2)CC1 (stereo not drawn)	27.3*	6.1	1.2	0.6	-1.6
CSc1ccccc1NC(=O)COC(=O)c1ccc(-n2nc(C)cc2C)cc1	25.3*	1.9	-11.8	-7.2	13.0
CC1(c2nnnn2C2CCCCC2)CCCC(=O)N1CCc1ccc(O)cc1 (stereo not drawn)	.	2.4	.	1.6	.
O=C(Nc1ccccc1)Nc1ccc(Cl)c([N+](=O)[O-])c1	-17.5	53.8*	-20.6	-18.6	1.4
O=C1Nc2ccccc2C1=Nc1ccc(S(=O)(=O)Nc2nccs2)cc1	8.4	5.0	7.0	41.8*	11.3
CN(CCO)c1cccc2c1S(=O)(=O)N(Cc1cn(Cc3ccc(F)cc3)nn1)Cc1ccccc1O2	.	9.1	.	4.3	.
CCCC1CCC2(CC1)CCC2OC(=O)Nc1c(OC)cccc1OC (stereo not drawn)	.	0.3	.	-5.0	.
Cc1cccc(NC(=O)CN2C(=O)N/C(=C/c3ccc(C)s3)C2=O)c1	-4.0	-6.9	-12.7	-2.8	11.2
SMILES	pPAFAH FP inh	SIAE primary	HTRA1 inhibitor	mABHD4 FP	TCR CD3 inh
COc1cc2cc(C(C)(C)O)oc(=O)c2cc1OC	32.8*	-1.4	1.5	4.7	5.8
O=C(COC(=O)c1cnc(Cl)c(Cl)c1)NC1CCCC1	.	-4.7	8.4	0.4	-5.0
CCN(CC)C(=O)[C@H]1CC(CC(=O)NC/C=C(\C)CCC=C(C)C)C(=O)N2CCc3c([nH]c4ccccc34)[C@]12C (stereo partly drawn)	27.5*	7.5	-2.5	0.5	-6.2
C[C@H]1COc2cc(N3CCC[C@H]3CO)ccc2S(=O)(=O)N1	.	0.0	.	0.5	3.9
CCOC(=O)[C@]12CCCC3=C1N(CCC3)C(=O)[C@@H](CC(=O)NCCc1ccccc1OC)C2	.	3.4	.	-0.3	.
C/C=C/c1ccc(OCCOc2cc(C=O)ccc2OC)c(OC)c1	27.7*	-3.4	-31.7	-4.9	5.5
COc1ccc(C(=O)OCCCN(C)C2CN(Cc3cn(Cc4cccc(F)c4)nn3)S(=O)(=O)C2)cc1OC (stereo not drawn)	.	1.2	.	-2.4	.
Oc1[nH]c2ccccc2c1N=Nc1nc(Nc2ccccc2)nc(N2CCOCC2)n1	1.9	-10.8	-11.3	-2.8	-5.1
COc1ccc(C=Nc2cccnc2N)cc1	27.1*	.	23.9	.	.
COc1ccc(-c2cc(-c3ccc(OC)c(OC)c3)n[nH]2)c(O)c1	24.6*	5.3	-14.4	-7.8	1.9
COc1nc(OC)nc(N2CCC(C(=O)NCc3ccccc3OC)CC2)n1	.	7.7	.	-0.2	.
O=C(NN1C(=O)/C(=C/C=C/c2ccccc2)SC1=S)c1ccncc1	9.5	0.1	0.5	-13.1	-4.6
CCOC(=O)CN(C(=O)c1snc(C(N)=O)c1N)C(C(=O)NCCC(C)C)c1ccc(C)cc1 (stereo not drawn)	.	-7.0	-1.9	-0.1	7.8
O=S(=O)(Nc1cccc(-c2ccc(N3CCCCCC3)nn2)c1)c1cccc(F)c1	26.8*	-26.0	-62.1	-47.7	-1.2
CCOc1ccc(NS(=O)(=O)c2ccc(NC(=S)NC(=O)C(C)C)cc2)cc1	32.9*	-7.3	-41.4	-9.9	0.4
COC(=O)C[C@H]1CC[C@H]2[C@H](COc3ccc(NC(=O)Cc4cccs4)cc3C(=O)N2C)O1	.	1.7	.	10.7	.
O=C(c1cccc(S(=O)(=O)Nc2ccc(F)cc2)c1)N1CCOCC1	28.7*	2.0	-2.3	-2.2	-0.2
O=C(NCCc1ccccc1)C(c1cccs1)N(C(=O)c1csnn1)C1CC1 (stereo not drawn)	10.9	17.6*	-5.4	-0.2	5.7
OCc1nc2ccccc2n1CCCOc1ccc(Br)cc1	31.1*	10.8	-13.3	-13.3	-1.3
O=C(COC(=O)CNC(=O)c1ccc(Cl)cc1Cl)Nc1cccc(S(=O)(=O)N2CCCC2)c1	29.7*	-4.6	-3.3	-7.3	-6.8
Cc1ccc(/C=C/C(=O)OCC(=O)c2ccc3c(c2)NC(=O)CO3)o1	3.0	-0.6	-8.6	-0.1	4.7
CCCCn1nc(NS(=O)(=O)c2cccc3nonc23)c2cc3cccc(C)c3nc21	32.2*	0.9	5.8	22.6	13.3
CN(C)CCNc1ncnc2c1ncn2[C@H]1CN(Cc2ccncc2)C[C@@H](CO)O1	.	-0.6	.	3.6	-10.3
Cc1cc(C)nc(N/N=C/c2cccc([N+](=O)[O-])c2)n1	-3.0	-5.8	.	-1.8	-1.9
COc1ccc(-c2csc(NCc3ccco3)n2)cc1C	5.6	.	-6.8	.	.
O=C(CCc1c[nH]c2ccccc12)Nc1ccc(Nc2cccnc2)cc1	.	10.9	.	8.8	-3.8
CCOc1cc(CNc2ccc(N3CCOCC3)cc2)cc(Br)c1OCC	25.0*	10.6	33.4	14.4	2.3
CN1[C@H](Cc2ccccc2)COc2cc(N3CCSCC3)ccc2S1(=O)=O	.	1.2	.	0.8	.
O=S(=O)(Nc1cccc2ccccc12)c1cccs1	9.3	4.6	-0.5	3.8	1.8

Screening data from PubChem BioAssay.
